Assays:
[1] = Cytotoxicity against human MRC5 cells after 72 hrs by resazurin assay; assay type: cell-based
[2] = system: Trypanosoma brucei brucei; assay: microbe, parasite or virus in culture; settings: Squib-427, 72 h
[3] = target: T1, Class 1 phosphodiesterase PDEB1 (Trypanosoma brucei, UniProt Q8WQX9); assay: Inhibition of Trypanosoma brucei recombinant TbrPDEB1 expressed in Sf21 insect cells assessed as reduction of [3H]-cAMP hydrolysis by scintillation proximity assay
T1 sequence (Q8WQX9 whole entry): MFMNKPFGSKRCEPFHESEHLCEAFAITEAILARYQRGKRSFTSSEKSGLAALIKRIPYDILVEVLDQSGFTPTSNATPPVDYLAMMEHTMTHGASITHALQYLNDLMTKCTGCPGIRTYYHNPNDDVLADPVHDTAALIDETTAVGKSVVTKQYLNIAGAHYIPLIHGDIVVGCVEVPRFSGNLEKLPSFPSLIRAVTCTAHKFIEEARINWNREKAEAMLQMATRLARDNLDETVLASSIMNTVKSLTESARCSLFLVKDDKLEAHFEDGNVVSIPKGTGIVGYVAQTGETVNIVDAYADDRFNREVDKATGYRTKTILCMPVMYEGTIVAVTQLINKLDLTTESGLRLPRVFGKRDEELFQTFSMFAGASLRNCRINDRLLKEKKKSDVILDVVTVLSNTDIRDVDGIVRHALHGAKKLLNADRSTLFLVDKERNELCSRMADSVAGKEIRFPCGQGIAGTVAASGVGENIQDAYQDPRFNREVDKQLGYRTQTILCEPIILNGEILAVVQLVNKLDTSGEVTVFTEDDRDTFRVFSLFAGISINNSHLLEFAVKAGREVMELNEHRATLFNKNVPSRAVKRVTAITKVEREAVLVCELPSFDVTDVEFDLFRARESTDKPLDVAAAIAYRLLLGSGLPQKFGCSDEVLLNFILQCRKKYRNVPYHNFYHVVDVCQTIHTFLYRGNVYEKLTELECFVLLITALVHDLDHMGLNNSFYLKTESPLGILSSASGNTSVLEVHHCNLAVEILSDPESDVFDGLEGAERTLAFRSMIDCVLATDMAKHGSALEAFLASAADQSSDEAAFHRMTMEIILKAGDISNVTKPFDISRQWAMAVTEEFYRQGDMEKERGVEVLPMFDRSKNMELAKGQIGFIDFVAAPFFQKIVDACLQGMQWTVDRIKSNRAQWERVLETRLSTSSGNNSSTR
How it was run: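 Full-length PDEs used as supernatants of sonicated overexpressing cells: Sf21 for TbrPDEB1 and hPDE4A1/4B1/4C1/4D3, yeast for TbrPDEB2. Inhibition of ³H-cAMP hydrolysis measured by scintillation proximity assay with 0.5 μM cAMP substrate, in at least duplicates. Enzyme adjusted for <20% substrate consumption; blanks used denatured protein. IC50 obtained by nonlinear regression of dose-response curves.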

IC50 [2] | IC50 [3] | Structure (SMILES) | CC50 at 72 h [1]
10 µM | 2 µM | COc1ccc(C2=NN(C3CCCCCC3)C(=O)C2(C)C)cc1Cl | 32 µM
– | 0.79 µM | COc1ccc(C2=NN(C(C)C)C(=O)C2(C)C)cc1OCc1cccc2ccccc12 | –
– | > 10 µM | COc1ccc(C2=NN(C(C)C)C(=O)C2(C)C)cc1O | –
– | 5 µM | COc1ccc(C2=NN(C(C)C)C(=O)C2(C)C)cc1OCCCCOc1ccc(C#N)cc1 | –
– | 0.83 µM | COc1ccc(CCOc2cc(C3=NN(C(C)C)C(=O)C3(C)C)ccc2OC)cc1 | –
> 64 µM | > 10 µM | COc1ccc(C2=NNC(=O)C2(C)C)cc1Br | > 64 µM
– | 0.63 µM | COc1ccc(CCOc2cc(C3=NN(C4CCCCCC4)C(=O)C3(C)C)ccc2OC)cc1 | –
– | 10 µM | COc1ccc(C2=NN(C)C(=O)C2(C)C)cc1OCc1ccccc1 | –
6.3 µM | 0.5 µM | COc1ccc(C2=NN(C3CCCCCC3)C(=O)C2(C)C)cc1OCc1ccccc1 | > 64 µM
– | 0.63 µM | COc1ccc(C2=NN(C3CCCCCC3)C(=O)C2(C)C)cc1OCc1cc(C)on1 | –
– | > 10 µM | COc1ccc(C2=NN(C3CCCCCC3)C(=O)C2(C)C)cc1O | –
– | 0.25 µM | COc1ccc(C2=NN(C3CCCCCC3)C(=O)C2(C)C)cc1OCc1cccc2ccccc12 | –
– | 2 µM | COc1ccc(C2=NN(C(C)C)C(=O)C2(C)C)cc1OCc1ccc(C#N)cc1 | –
– | > 10 µM | COc1ccc(C2=NNC(=O)C2(C)C)cc1Cl | –
– | 0.5 µM | COc1ccc(C2=NN(C3CCCCCC3)C(=O)C2(C)C)cc1OCc1ccccn1 | –

Structure (SMILES) | IC50 [2] | IC50 [3] | CC50 at 72 h [1]
COc1ccc(C2CNC(=O)C2)cc1OC1CCCC1 (configuration not stated) [ROLIPRAM] | – | > 100 µM | –

— ChEMBL document CHEMBL2169737, “Catechol pyrazolinones as trypanocidals: fragment-based design, synthesis, and pharmacological evaluation of nanomolar inhibitors of trypanosomal phosphodiesterase B1” (J Med Chem, 2012)
